High-throughput results deposited in PubChem BioAssay by several laboratories.
Mot1-301 SUMO – blocks SUMOylation pathway, rescuing yeast Mot1-301 growth | 1% of 320,000 active | S. cerevisiae Mot1-301 growth rescue, ATP luminescence, 38.5C; percent above DMSO median, 100 means doubled | growth rescue, % at 18.8 µM;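 active means every valid replicate shows activation above 250% relative to neutral control wells; inactive means the rest, any valid replicate at or below 250%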
T cruzi repl – blocks replication of Trypanosoma cruzi; T. cruzi beta-gal in NIH3T3, luminescence, 90 h; inhibition, % (no concentration beside the values); 1.4% of 300,000 active;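 active means mean inhibition across valid replicates above about 55%, limit read from the data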;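 further: signal also drops with host cell toxicity which is not excluded here; higher percent means less beta-gal luminescence so fewer parasites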
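Material: NIH/3T3 host cells with β-galactosidase reporter T. cruzi; Input: 5,000 host fibroblasts per well; Medium: DMEM, 2% fetal bovine serum; Compound: 50 nL DMSO compound solution per well; Schedule: 3 h host attachment, then at least 90 h co-culture; Detection: luminescent β-galactosidase signal after 60 min lysis.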
CSC inhib – blocks cancer stem cells; AID 2717; inhibition, % at 7.5 µM; 1.1% of 300,000 active; cancer stem cell-like cells viability, luminescence; in the data active means inhibition above about 75%; tested in HMLE shEcad cells
Efflux pump mplx – blocks antifungal efflux pumps in multiplex yeast assay. 0.44% of 330,000 active. AID 485275. S. cerevisiae Candida pump triplex, Nile Red efflux. inhibition, % at 10 µM;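 active means plate passing quality check with inhibition over a set limit, or well fluorescence over plate mean plus 4 SD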;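 further: Nile Red retained in pooled yeast measured as flow cytometry median fluorescence; higher means more Nile Red kept so more efflux inhibition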
WT yeast gro inh – growth inhibition of WT yeast, mitochondrial fusion screen | AID 1362 | mitochondrial fusion phenotypic screen, WT strain | inhibition, % at 10 µM | 2.1% of 190,000 active; in the data active means inhibition above about 58%; tested in S. cerevisiae
Beta cell apopt – beta cell apoptosis inhibition; protection from apoptosis, % (test concentration not listed); 0.8% of 300,000 active; INS-1E cytokine-induced death, ATP luminescence, 48 h; percent of positive-control rescue, neutral wells zero;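 active means Every replicate reaches about 75%, or at least half do and their mean reaches it too, limit read from the data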;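 further: higher means more ATP so stronger rescue from cytokine killing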
Of the large screens only hits and unclear results are named; the others gave an inactive call. The list is not random: actives were taken first. Their share in the collection is about 4.8%.

COC(=O)c1sc(NC(=S)NC(=O)c2ccccc2C)nc1C	none
Oc1ccc(CN2CCCCC2)nc1-c1ccccc1	none
COc1ccc(Cc2nnc(SCC(=O)NC3(C#N)CCCCC3)n2N)cc1	none (no result: WT yeast gro inh)
CCN(CC)C(=O)[C@H]1C[C@H](CC(=O)NCc2cccc(C(F)(F)F)c2)C(=O)N2CCc3c([nH]c4cc(CCC(=O)N(C)C)ccc34)[C@]12C	none (no result: Mot1-301 SUMO, T cruzi repl, CSC inhib, WT yeast gro inh, Beta cell apopt)
CCN(Cc1ccccc1)S(=O)(=O)c1cc2[nH]c(=O)c(=O)[nH]c2cc1C	none (no result: CSC inhib, WT yeast gro inh)
CCCCNc1c(-c2cccc(-c3cc(C(C)=O)cs3)c2)nc2ccc(C)cn12	CSC inhib 125 (no result: WT yeast gro inh)
O=C(Nc1ccccc1O)C(c1ccccc1)c1ccccc1	Beta cell apopt 94.2 (no result: WT yeast gro inh)
CCN(CC)CCNc1nc2nonc2nc1NCCN(CC)CC	none (no result: WT yeast gro inh)
CC(C(=O)NC1=NCCS1)N1C(=O)C2CC=CCC2C1=O (stereo unspecified)	none
CCC(c1nnnn1C(C)(C)C)N(Cc1cccs1)Cc1cc2cc(C)c(C)cc2n2nnnc12 (stereo unspecified)	T cruzi repl 56 (no result: WT yeast gro inh)
CCCCCC1(C)NC(=S)N(c2ccccc2)N1 (stereo unspecified)	Mot1-301 SUMO 300
O=C(CCCc1cccs1)N1CCN(S(=O)(=O)c2ccccc2Br)CC1	none
Cc1ccc(S(=O)(=O)N2CCOCC2)cc1C(=O)N1CCN(c2ccc(C(F)(F)F)cn2)CC1	none (no result: T cruzi repl, WT yeast gro inh)
CCOC(=O)c1c(NC(=O)C(=O)N/N=C/c2ccccc2O)sc2c1CCCCC2	CSC inhib 82.9
CC(C)C1COC(c2cccn2Cc2ccccc2Cl)=N1 (stereo unspecified)	WT yeast gro inh 65
Cc1onc(-c2ccccc2Cl)c1C(=O)NC(=S)Nc1ccccc1F	WT yeast gro inh 70
Cc1cc(C)c(NC(=O)c2ccc(CNS(=O)(=O)c3cc(C(F)(F)F)ccc3Cl)cc2)c(C)c1	none
CCN(CC)CCCNC(=S)N1CCN(c2nc(-c3ccc(F)cc3)cs2)CC1	CSC inhib 93.3 (no result: WT yeast gro inh)
O=C(N/N=C/c1cccc([N+](=O)[O-])c1)C(=O)N1CCCCCC1	none (no result: WT yeast gro inh, Beta cell apopt)
CSc1nnc(NC(=O)c2nc(S(=O)(=O)Cc3cccc(C)c3)ncc2Cl)s1	CSC inhib 110 (no result: WT yeast gro inh)
Cc1cc(NC(=O)c2cc3n(n2)C(C(F)(F)F)CC(c2ccc(Cl)c(Cl)c2)N3)no1 (stereo unspecified)	none
Cc1cc(C)nc(SCC(=O)Nc2cc(C)on2)n1	none
CCO[C@H]1OC(C(=O)Nc2ccccc2)=C[C@@H](c2ccc(C(F)(F)F)cc2)[C@@H]1CCCO	WT yeast gro inh 75
C=C(C)C(=O)OCC(O)COc1ccc(C(C)(C)c2ccc(OCC(O)COC(=O)C(=C)C)cc2)cc1 (stereo unspecified)	Beta cell apopt 104.4 (no result: WT yeast gro inh)
Cc1onc(-c2ccccc2)c1C(=O)NC(=S)NNC(=O)c1ccccc1O	Beta cell apopt 85
COc1ccc(C2NN=C(c3c[nH]c4ccccc34)C2O)cc1 (stereo unspecified)	none (no result: WT yeast gro inh)
CCC[C@@H]1C[C@@]1(CCC)[C@@H](NP(=O)(c1ccccc1)c1ccccc1)c1ccc(C(=O)OC)cc1	WT yeast gro inh 68.0 (no result: Beta cell apopt)
CC(CCc1ccccc1)NC(=O)CNC(=O)c1cccs1 (stereo unspecified)	none (no result: WT yeast gro inh)
CC(=O)Nc1cccc(NC(=O)Cc2nc(-c3ccccc3)sc2-c2ccc(C)cc2)c1	none (no result: Mot1-301 SUMO)
Cc1ccc(Nc2ccc(-n3ccnc3)nn2)cc1C	WT yeast gro inh 68.6
CCc1ccc(/C(C)=N/NC(=O)c2ccccn2)cc1	none
Cc1ccc(S(=O)(=O)c2c(N)n(CCCN(C)C)c3nc4ccccc4nc23)cc1	none (no result: CSC inhib, WT yeast gro inh, Beta cell apopt)
COc1ccc(Oc2ccc(/C=C/C(=O)c3ccc(O)cc3)cc2[N+](=O)[O-])cc1	CSC inhib 94
O=S(=O)(c1cccs1)N1CCN(c2ccccc2F)CC1	Mot1-301 SUMO 335 (no result: WT yeast gro inh)
COc1ccc(-n2nc([N+](=O)[O-])c(=NCCc3ccc(Cl)cc3)n2O)cc1	T cruzi repl 67
COc1ccc(C(=O)C(CN2CCCC2)c2ccccc2)cc1 (stereo unspecified)	CSC inhib 86.2
CN(C)S(=O)(=O)c1ccc(Nc2nc(C3CC3)nc3c2nnn3Cc2ccccc2Cl)cc1	Beta cell apopt 88 (no result: CSC inhib)
c1ccc(-n2c(-c3cccs3)nc3nc4ccccc4nc32)cc1	none
CC1CCN(C(=O)Cn2c(=O)n(Cc3ccco3)c(=O)c3sccc32)CC1	none (no result: WT yeast gro inh)
CC(C)(C)c1ccc(-c2n[nH]c(=S)n2C2CCCC2)cc1	WT yeast gro inh 71.6 (no result: CSC inhib)
CCC(C)NCCOCCOc1ccc(Br)cc1 (stereo unspecified)	T cruzi repl 65.6 (no result: Beta cell apopt)
CCCCCCC1(C)NC(=S)N(c2ccccc2)N1 (stereo unspecified)	none
OC(CNc1ccccc1)COc1ccc(OCC(O)CNc2ccccc2)cc1 (stereo unspecified)	T cruzi repl 63
Cc1cc(C)nc(SCC(=O)Nc2ccnc3ccccc23)n1	Beta cell apopt 102
N#CC1=C2SC=C(c3ccc(Br)cc3)N2CCCC1=O	CSC inhib 86
Cc1cccn2c(=O)c(C=NCc3ccco3)c(Nc3ccc(SC(F)F)cc3)nc12	WT yeast gro inh 83
NC(=S)N/N=C\c1c(OCc2ccccc2Cl)ccc2ccccc12	WT yeast gro inh 61 (no result: T cruzi repl)
c1ccc(Cn2nnnc2C(c2cccnc2)N2CCN(c3ccccc3)CC2)cc1 (stereo unspecified)	T cruzi repl 81
O=C(c1ccc(S(=O)(=O)Cc2ccccc2F)c([N+](=O)[O-])c1)N1CCCC1	none
CCOC(=O)c1c(-c2ccccc2)c2cc(OC)ccc2n1CCCN(C)C	T cruzi repl 59 (no result: WT yeast gro inh)
Cc1nn(C(=O)c2cc([N+](=O)[O-])ccc2Cl)c(C)c1Br	none (no result: WT yeast gro inh)
COc1cc(C#N)c(NS(=O)(=O)c2ccc3[nH]c(=O)sc3c2)cc1OC	none (no result: WT yeast gro inh)
CC(=O)c1cccc(NC(=O)CCN2C(=O)C3C4CCC(C4)C3C2=O)c1 (stereo unspecified)	none (no result: WT yeast gro inh)
COc1cccc(NC(=O)COC(=O)c2sccc2C)c1	none (no result: T cruzi repl, WT yeast gro inh)
CC1CCCCN1S(=O)(=O)c1ccc(S(=O)(=O)N(Cc2ccccc2)Cc2ccco2)cc1 (stereo unspecified)	T cruzi repl 71
CCCCOc1ccc(C(=O)C(CN2CCOCC2)c2ccccc2)cc1 (stereo unspecified)	CSC inhib 111.4
CCOC(=O)N1CCN(S(=O)(=O)c2ccc(C(=O)NNc3nc4cc(C)cc(C)c4s3)cc2)CC1	CSC inhib 102.9, Beta cell apopt 83.6
